Laboratory results as given in article PMC4829539 (International Journal of Medical Sciences, 2016).
Read-outs that look alike come from different tables or passages of the source. One block for each compound: values may come before it.

Experiments:
[1] = assay type: in vivo, Male Wistar rats; details: rats, i.v., LC-MS/MS
How it was run: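 Anaesthetised 10-week-old male Wistar rats (pentobarbital 50 mg/kg, 37°C) received test compound 5.0 mg/kg i.v. via jugular vein, in saline. DMN array applied to shaved abdomen (2.0 m/s, then 2.5 N for 1-3 min). 2 µL ISF drawn from pore at 15, 30, 45, 60, 75, 90, 120 min; femoral-vein plasma sampled. Positive-ESI LC-MS/MS quantification; mean ± SE, unpaired t-test.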

[2] = n = 4, cited from earlier work
[3] = from DMNs, rats; cited from earlier work
[4] = rats; cited from earlier work
[5] = mice; cited from earlier work

Mean concentration of VCM in plasma compared with ISF, early phase ([1]; 30 min after administration): higher than that in ISF
Concentration of VCM in ISF compared with plasma, after 30 min ([1]; after 30 min): higher than that in plasma
Compound: CN[C@H](CC(C)C)C(=O)N[C@H]1C(=O)N[C@@H](CC(N)=O)C(=O)N[C@H]2C(=O)N[C@H]3C(=O)N[C@H](C(=O)N[C@H](C(=O)O)c4cc(O)cc(O)c4-c4cc3ccc4O)[C@H](O)c3ccc(c(Cl)c3)Oc3cc2cc(c3O[C@@H]2O[C@H](CO)[C@@H](O)[C@H](O)[C@H]2O[C@H]2C[C@](C)(N)[C@H](O)[C@H](C)O2)Oc2ccc(cc2Cl)[C@H]1O [VCM, Vancomycin]
AUC, ISF ([2]; ISF by ultrafiltration probe): 75300 ± 7700 ng·h/mL
Tmax (average), ISF ([2]; ISF by ultrafiltration probe): 39.6 min
AUC, blood ([2]; blood): 89800 ± 15700 ng·h/mL
Cmax in the blood ([2]; blood): 80.2 ± 18.5 µg/mL

Compound: insulin
Physiological availability (PA) [3]: 91.3-97.7%

Compound: low-molecular-weight heparin [LMWH]
Physiological availability (PA) [3]: 81.5-102.3%

Compound: recombinant human growth hormone [rhGH]
Bioavailability (BA) from the DMNs [4]: 87.5%

Compound: erythropoietin [EPO]
Bioavailability (BA) from the DMNs [5]: 82.1-99.4%
